Measurements published in article PMC2774150 (Apmis, 2008).
Entries after “also recorded” stand apart in the source; their conditions may differ. Read-outs that look alike come from different tables or passages of the source. Each block holds one compound with its values, some of them ahead of it.

What was measured:
[1] = system: H4 acetylation in A2780 xenograft tumor; test: Experiment 4: H4 acetylation score in A2780 tumor; type: in vivo, NMRI nude mice
Summary of the method: (§1)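 Groups of 3–4 NMRI nude mice with s.c. A2780 xenografts (500–1000 mg) received a single 200 mg/kg test compound dose i.v. or vehicle (L-arginine 400 mg/kg in isotonic sterile saline). Mice were killed at 15 min, 30 min, 1, 2 or 3 h. Tumor and spleen were halved, and one part was immunostained with T25 anti-acetyl-H4. Scores were 0–3 per mouse, averaged per time point.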

[2] = system: acetylated H4 in A2780 ovarian cancer cells; test: H4 acetylation by immunohistochemistry in paraffin-embedded A2780 cell blocks; type: cell-based, human; conditions: 1 μM for 1 h
[3] = system: H4 acetylation in A2780 ovarian cancer model; test: Experiment 1: H4 acetylation in vivo, A2780 xenograft; parameters: species or system NMRI nude mice; conditions: 100 mg/kg single i.v., 1 h
Summary of the method: (§2)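 Female NMRI nude mice, 6–8 weeks old, received about 10^7 cells with matrigel s.c. into the flank under Hypnorm/Dormicum. They were given 100 mg/kg test compound i.v. or vehicle (L-arginine 200 mg/kg in isotonic sterile saline) and killed after 1 h. Formalin-fixed, paraffin-embedded tumors were immunostained for acetylated H4 (mouse monoclonal T25, acetyl-Lys8/Lys12, 1:13,000; TEG pH 9 retrieval; EnVision+/DAB) and scored 0–3.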

[4] = system: H4 acetylation in peripheral blood from A2780 xenografts; conditions: 3 h after treatment, 40 mg/kg i.p.; cited from earlier work
[5] = Experiment 4: belinostat in plasma, tumor and spleen by LC-MS/MS; type: in vivo, NMRI nude mice
Summary of the method: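 A2780 xenograft mice received 200 mg/kg i.v. once; lithium-heparin plasma, tumor and spleen were collected at 15 min–3 h. Plasma was protein-precipitated with a 13C-labelled internal standard, dried and redissolved in 10% HCOOH/ACN. Tissues were homogenized in water/ACN/methanol containing internal standard (1 μg/ml). Analysis used LC-MS/MS on UPLC C18 (0.05% HCOOH/ACN, 5 min gradient, 0.5 ml/min), reporting ng/ml plasma and ng/g tissue.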

[6] = system: p21 expression in A2780 xenograft; test: Experiment 3: p21 expression in A2780 biopsies and tumors; type: in vivo, NMRI nude mice
Summary of the method: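 In A2780 xenografts (small 300–400 mg or large 1500–1800 mg), mice received 100 mg/kg test compound i.v. Pretreatment (large tumors) and post-dose needle biopsies were taken between 1 and 6 h; whole tumors were taken at 3, 6 or 24 h. Paraffin sections were immunostained for p21 (monoclonal EA10, 1:80; TEG pH 9 retrieval; EnVision+/DAB) and nuclear versus cytoplasmic staining was recorded.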

[7] = system: H4 acetylation in A548 lung cancer model; test: Experiment 1: H4 acetylation in vivo, A549 xenograft; parameters: species or system NMRI nude mice; conditions: 100 mg/kg single i.v., 1 h
Summary of the method: as §2

[8] = system: H4 acetylation in peripheral canine blood; conditions: 10 min after i.v. infusion given over 45 min, total dose 50 mg/kg; cited from earlier work
[9] = system: H4 acetylation in MCF-7 model; test: Experiment 1: H4 acetylation in vivo, MCF-7 xenograft; parameters: species or system NMRI nude mice; conditions: 100 mg/kg single i.v., 1 h
Summary of the method: as §2

[10] = system: acetylated H4 in A2780 xenograft; test: Experiment 2: H4 acetylation in A2780 biopsies and representative tumors; type: in vivo, NMRI nude mice; conditions: 100 mg/kg i.v., 1 h, A2780, Fig. 4A
Summary of the method: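 Mice bearing HCT-116, A2780, PC-3 or MCF-7 tumors (500–1000 mg) received 100 mg/kg test compound i.v. or vehicle and were killed after 1 h. Biopsies were taken with an 18G needle, aspirating while rotating. Biopsies and the remaining tumor were formalin-fixed, paraffin-embedded and stained with anti-acetyl-H4 T25 (1:13,000). Staining was scored negative, weak, moderate or strong (0–3).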

[11] = system: H4 acetylation in HCT-116 colon cancer model; test: Experiment 1: H4 acetylation in vivo, HCT-116 xenograft; parameters: species or system NMRI nude mice; conditions: 100 mg/kg single i.v., 1 h
Summary of the method: as §2

[12] = system: H4 acetylation in histones extracted from A2780 cells; conditions: cited from earlier work
[13] = system: H4 acetylation in PC-3 prostate cancer model; test: Experiment 1: H4 acetylation in vivo, PC-3 xenograft; parameters: species or system NMRI nude mice; conditions: 100 mg/kg single i.v., 1 h
Summary of the method: as §2

[14] = system: H4 acetylation in A2780 biopsies and tumors; test: Experiment 3: time dependence of H4 acetylation in A2780 biopsies and tumors; type: in vivo, NMRI nude mice; conditions: for H4 acetylation, 1 h biopsy / H4 acetylation, 2 h biopsy / H4 acetylation, 3 h biopsy / H4 acetylation, 3 h tumor / H4 acetylation, 6 h biopsy / H4 acetylation, 6 h tumor: individual mice
Summary of the method: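 Sixteen NMRI nude mice with small (300–400 mg) or large (1500–1800 mg) A2780 s.c. tumors received 100 mg/kg test compound i.v. at time zero. A pretreatment biopsy (large tumors only) and one post-dose 18G needle biopsy (1–6 h) were taken under isoflurane. Whole tumors were excised at 3, 6 or 24 h. Paraffin sections were stained with T25 anti-acetyl-H4 (1:13,000) and scored 0–3.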

H4 acetylation in spleen = test: Experiment 4: H4 acetylation score in spleen; type: in vivo, NMRI nude mice; conditions: 200 mg/kg i.v.
Summary of the method: as §1

[15] = cited from earlier work
[16] = system: histone acetylation in peripheral blood lymphocytes; conditions: clinical study; cited from earlier work
[17] = 200 mg/kg i.v., individual mice
[18] = 200 mg/kg i.v., individual mice, listed as Belinostat
[19] = single treatment 200 mg/kg i.v.
[20] = 100 mg/kg i.v., large tumors (1500–1800 mg)
[21] = 100 mg/kg i.v., small tumors (300–400 mg)
[22] = individual mice, listed as Belinostat

distribution to tumor and spleen tissue ([5]; 200 mg/kg i.v. single dose): similar | belinostat plasma concentration at maximal acetylation ([5]; 200 mg/kg i.v., 1 h after treatment, Fig. 8): above 10^3 ng/ml
Compound: O=C(/C=C/c1cccc(S(=O)(=O)Nc2ccccc2)c1)NO [belinostat]
H4 acetylation (score), tumor, 15 min [1, 17]: weak-to-moderate | H4 acetylation (score), tumor, 1 h [1, 17]: strong (strong (score=3)) | H4 acetylation (score), tumor, 3 h [1, 17]: weak and moderate | H4 acetylation (score), tumor, 15 min [1, 18]: Moderate (2); also recorded: No (0); also recorded: Weak (1) | H4 acetylation (score), tumor, 30 min [1, 18]: Moderate (2); also recorded: Strong (3); also recorded: Weak (1) | H4 acetylation (score), tumor, 1 h [1, 18]: Strong (3) | H4 acetylation (score), tumor, 2 h [1, 18]: Moderate (2); also recorded: Strong (3) | H4 acetylation (score), tumor, 3 h [1, 18]: Moderate (2); also recorded: Weak (1) | H4 acetylation score, tumor, mean, 15 min ([1]; 200 mg/kg i.v., score 0-3): 1.25 | H4 acetylation score, tumor, mean, 30 min ([1]; 200 mg/kg i.v., score 0-3): 2 | H4 acetylation score, tumor, mean, 1 h ([1]; 200 mg/kg i.v., score 0-3): 3 | H4 acetylation score, tumor, mean, 2 h ([1]; 200 mg/kg i.v., score 0-3): 2.33 | H4 acetylation score, tumor, mean, 3 h ([1]; 200 mg/kg i.v., score 0-3): 1.67 | time at which increased acetylated H4 was detected in tumor tissue [1, 19]: 15 min | time of maximal H4 acetylation level [1, 19]: 1 h | H4 acetylation [2]: strong (strong (score=3)) | H4 acetylation signal [3]: strongest signal | H4 acetylation in peripheral blood from A2780 xenografts [4]: returned to base line levels | biopsies with moderate cytoplasmic p21 expression ([6]; 100 mg/kg i.v., 2 h, one of four biopsies): 25% | tumors with strong cytoplasmic p21 expression ([6]; 100 mg/kg i.v., 3 h, 10 tumors): 10% | tumors with weak cytoplasmic p21 expression ([6]; 100 mg/kg i.v., 3 h, 10 tumors): 50% | cytoplasmic p21 expression, all biopsies removed after 6 h ([6]; 100 mg/kg i.v., 6 h): moderate-to-strong | tumors with strong cytoplasmic p21 expression ([6]; 100 mg/kg i.v., 6 h, four tumors): 25% | cytoplasmic p21 expression after 24 h ([6]; 100 mg/kg i.v., 24 h): disappeared | time of p21 induction in the cytoplasm ([6]; after belinostat treatment): about 3 h | H4 acetylation [7]: caused H4 acetylation | H4 acetylation in peripheral canine blood [8]: increased | H4 acetylation [9]: Weak | H4 acetylation in both biopsies and tumors [10]: strong (III) or moderate (IV) | H4 acetylation [11]: caused H4 acetylation | H4 acetylation in histones extracted from A2780 cells ([12]; 30 min after treatment with 1 μM): increased | H4 acetylation in histones extracted from A2780 cells ([12]; 3 h after treatment, 1 μM): returned to base line levels | H4 acetylation [13]: Weak | H4 acetylation after 6 and 24 h ([14]; 100 mg/kg i.v.): weak or no | H4 acetylation, general findings at 3 h ([14]; 100 mg/kg i.v.): weak or moderate | H4 acetylation in biopsy, same mouse (Fig. 4B) ([14]; 100 mg/kg i.v., 1 h after treatment): strong (strong (score=3)) | removed tumors with strong H4 acetylation ([14]; 100 mg/kg i.v., 3 h after treatment): 1/10 | acetylation period ([14]; 100 mg/kg i.v., Experiment 3, not extended at 200 mg/kg): 1 to 2 h | H4 acetylation in tumor, same mouse (Fig. 4B) ([14]; 100 mg/kg i.v., after 3 h): weak (weak (score=1)) | H4 acetylation, 1 h biopsy [14, 20]: Strong | H4 acetylation, 2 h biopsy [14, 20]: Strong | H4 acetylation, 3 h biopsy [14, 20]: Strong | H4 acetylation, 3 h tumor [14, 20]: Moderate and Weak | H4 acetylation, 6 h biopsy [14, 20]: Weak | H4 acetylation, 6 h tumor [14, 20]: Weak | H4 acetylation, all biopsies collected 2 h after treatment ([14]; 100 mg/kg i.v., n=4): strong (strong (score=3)) | H4 acetylation, all biopsies collected 1 h after treatment ([14]; 100 mg/kg i.v., n=5): strong (strong (score=3)) | H4 acetylation, 1 h biopsy [14, 21]: Strong | H4 acetylation, 2 h biopsy [14, 21]: Strong | H4 acetylation, 3 h biopsy [14, 21]: Moderate; also recorded: Strong | H4 acetylation, 3 h tumor [14, 21]: Weak and Moderate and Strong | H4 acetylation, 6 h biopsy [14, 21]: Weak | H4 acetylation, 6 h tumor [14, 21]: Weak | time at which H4 acetylation reached base line level ([14]; after treatment, A2780 xenograft): 3 h | H4 acetylation (score), spleen, 2 h (H4 acetylation in spleen; individual mice): Moderate (2) | H4 acetylation (score), spleen, 15 min (H4 acetylation in spleen; [22]): Moderate (2); also recorded: Weak (1) | H4 acetylation (score), spleen, 30 min (H4 acetylation in spleen; [22]): Strong (3); also recorded: Moderate (2) | H4 acetylation (score), spleen, 1 h (H4 acetylation in spleen; [22]): Strong (3); also recorded: Moderate (2) | H4 acetylation (score), spleen, 3 h (H4 acetylation in spleen; [22]): Weak (1); also recorded: No (0) | H4 acetylation score, spleen, mean, 15 min (H4 acetylation in spleen; score 0-3): 1.5 | H4 acetylation score, spleen, mean, 30 min (H4 acetylation in spleen; score 0-3): 2.5 | H4 acetylation score, spleen, mean, 1 h (H4 acetylation in spleen; score 0-3): 2.75 | H4 acetylation score, spleen, mean, 2 h (H4 acetylation in spleen; score 0-3): 2 | H4 acetylation score, spleen, mean, 3 h (H4 acetylation in spleen; score 0-3): 0.67

Compound: O=C(CCCCCCC(=O)Nc1ccccc1)NO [vorinostat, suberoylanilide hydroxamic acid]
pharmacokinetics (linearity) ([15]; dose proportional increases in Cmax and AUC): linear | half-life of acetylated histones at higher doses [16]: increased

Compound: Nc1ccccc1NC(=O)c1ccc(CNC(=O)OCc2cccnc2)cc1 [MS-275]
pharmacokinetics (linearity) [15]: linear, dose-independent
